SMILES strings stand for the structures. pIC50: −log10 of the molar value.

The target in test [1] is Serotonin 3 (5-HT3) receptor. Nature of the test: Binding affinity against 5-hydroxytryptamine 3 receptor was measured using [3H]granisetron as radioligand. The class given is protein-complex assay.
The target of test [2] is 5-hydroxytryptamine receptor 1D (Sus scrofa, UniProt P79400). Nature of the test: Binding affinity against 5-hydroxytryptamine 1D receptor was measured using [3H]5-HT as radioligand. An outline of the steps:
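Pig frontal cortex and striatum membranes (0.8 mg protein/mL), 2 nM [3H]-5-OH-tryptamine with 1 μM spiperone and 50 nM mesulergine, 25 °C, 30 min, 50 mM Tris-HCl pH 7.4, 4 mM CaCl2, 10 μM pargyline. Nonspecific binding with 10 μM 5-HT. Expressed as log IC50 ± SEM.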

Test [3] has as its target 5-hydroxytryptamine receptor 1A (Bos taurus). Put plainly: Binding affinity against 5-hydroxytryptamine 1A receptor was measured using [3H]8-OH-DPAT as radioligand.
In test [4] the target is 5-hydroxytryptamine receptor 2A (Bos taurus, UniProt Q75Z89). Put plainly: Binding affinity against 5-hydroxytryptamine 2A receptor was measured using [3H]ketanserin as radioligand. An outline of the steps: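 Bovine frontal cortex membranes (0.6 mg protein/mL) with 0.8 nM [3H]ketanserin and 100 nM WB4101, 37 °C for 30 min, in 50 mM Tris-HCl pH 7.4 plus 5 mM MgCl2, 10 mM NaCl, 0.5 mM EDTA, 10 μM pargyline. 10 μM spiperone defined nonspecific binding. Reported as log IC50 ± SEM.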
Chain of 5-hydroxytryptamine receptor 2A (Q75Z89 whole entry): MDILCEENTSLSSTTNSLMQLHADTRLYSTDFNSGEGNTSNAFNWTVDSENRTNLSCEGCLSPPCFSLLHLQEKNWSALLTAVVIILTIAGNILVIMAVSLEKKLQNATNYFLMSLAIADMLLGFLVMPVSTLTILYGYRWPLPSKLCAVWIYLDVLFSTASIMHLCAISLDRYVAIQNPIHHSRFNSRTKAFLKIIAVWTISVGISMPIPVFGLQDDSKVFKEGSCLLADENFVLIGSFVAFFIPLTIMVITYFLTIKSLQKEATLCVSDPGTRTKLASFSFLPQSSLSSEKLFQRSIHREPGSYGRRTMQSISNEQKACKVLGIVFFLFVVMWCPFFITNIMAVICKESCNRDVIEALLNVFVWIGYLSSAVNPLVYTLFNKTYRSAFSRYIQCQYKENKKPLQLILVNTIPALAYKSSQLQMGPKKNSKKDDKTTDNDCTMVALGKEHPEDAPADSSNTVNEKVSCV

Test [5] concerns the target 5-hydroxytryptamine receptor 1B (Rattus norvegicus, UniProt P28564). Nature of the test: Binding affinity towards 5-hydroxytryptamine 1B receptor was measured using [3H]5-HT as radioligand. Summed up: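 Rat frontal cortex and striatum membranes (0.8 mg protein/mL), 2 nM [3H]-5-OH-tryptamine, 1 μM spiperone, 50 nM mesulergine; 25 °C, 30 min; 50 mM Tris-HCl pH 7.4, 4 mM CaCl2, 10 μM pargyline. Nonspecific binding with 10 μM propranolol. Expressed as log IC50 ± SEM.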

Test [6] deals with 5-hydroxytryptamine receptor 2C (Sus scrofa). Nature of the test: Binding affinity against 5-Hydroxytryptamine 2C Receptor was measured using [3H]N-methyl-mesulergine as radioligand.

Chain of 5-hydroxytryptamine receptor 1D (P79400 whole entry): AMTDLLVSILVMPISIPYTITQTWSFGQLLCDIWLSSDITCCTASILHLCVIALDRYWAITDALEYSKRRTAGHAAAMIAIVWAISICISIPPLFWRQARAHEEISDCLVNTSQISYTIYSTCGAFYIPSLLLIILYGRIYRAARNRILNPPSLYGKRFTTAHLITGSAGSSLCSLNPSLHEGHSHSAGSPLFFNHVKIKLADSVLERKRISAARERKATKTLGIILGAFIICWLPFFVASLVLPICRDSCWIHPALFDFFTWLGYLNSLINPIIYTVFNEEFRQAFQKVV
Chain of 5-hydroxytryptamine receptor 1B (P28564 whole entry): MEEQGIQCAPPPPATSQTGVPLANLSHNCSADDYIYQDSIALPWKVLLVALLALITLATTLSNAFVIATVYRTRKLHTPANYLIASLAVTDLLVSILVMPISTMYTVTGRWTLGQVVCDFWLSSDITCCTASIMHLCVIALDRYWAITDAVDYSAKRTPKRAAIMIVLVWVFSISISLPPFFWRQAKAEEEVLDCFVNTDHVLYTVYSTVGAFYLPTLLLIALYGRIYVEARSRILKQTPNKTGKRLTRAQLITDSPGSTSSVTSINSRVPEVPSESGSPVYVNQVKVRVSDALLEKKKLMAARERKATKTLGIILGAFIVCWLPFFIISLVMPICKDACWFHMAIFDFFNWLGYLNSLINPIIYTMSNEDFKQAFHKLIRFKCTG

For the compound `c1cc2c(N3CCNCC3)nc3ccsc3n2c1`, the “-Log IC50” value in test [1] was 7.92.
For `COc1ccc2nc(N3CCN(Cc4ccc(F)cc4)CC3)c3cccn3c2n1`, the pIC50 (in general, the negative decadic logarithm of the IC50, by convention in mol/L) was less than 4.00 in test [2]; 4.25 in test [3]; less than 4.00 in test [4]; less than 4.00 in test [5]; less than 4.00 in test [6]. Besides, in test [1], the “-Log IC50” value turned out to be 6.93.
Consider `c1ccc(CN2CCN(c3nc4ccc5ncccc5c4n4cccc34)CC2)cc1`, for which the pIC50 in test [2] is less than 4.00; in test [4], less than 4.00; in test [5], 4.01. Also, the “-Log IC50” value in test [1] was 7.51.
Regarding `C=CCN1CCN(c2nc3ccc4ncccc4c3n3cccc23)CC1`, the pIC50 in test [2] is 5.24; in test [4], 4.67; in test [5], 4.71. In test [1], the “-Log IC50” value was 7.71.
For `c1cnc2c(c1)nc(N1CCNCC1)c1cccn12` the same measures were 5.77, 4.84, 6.82 and 8.83.
As for `C=CCN1CCN(c2nc3sccc3n3cccc23)CC1`, the “-Log IC50” value in test [1] is 9.04.
As for `COc1ccc2c(c1)nc(N1CCN(CCCCn3cccn3)CC1)c1cccn12`, the pIC50 was less than 4.00 in test [2], 5.79 in test [4] and 5.45 in test [5]. Also, the “-Log IC50” value in test [1] is less than 4.
As for `Cc1ccnc2c1nc(N1CCN(Cc3ccc(F)cc3)CC1)c1cccn12`, the figures for the pIC50 in test [2], in test [4] and in test [5] were less than 4.00, less than 4.00 and 4.15, respectively. In test [1], the “-Log IC50” value is listed as less than 4.
For `Fc1ccc(CN2CCN(Cc3nc4ccccc4n4cccc34)CC2)cc1`, the pIC50 was 4.07 in test [2], 4.77 in test [4] and 4.50 in test [5]. Besides, the “-Log IC50” value in test [1] is reported as 5.59.
For the compound `Fc1ccc(CN2CCN(c3nc4cccnc4n4cccc34)CC2)cc1`, the pIC50 in test [2] was 4.08; in test [3] it was 5.17; in test [4], 4.36; in test [5], 4.25; in test [6] it was 5.28. The “-Log IC50” value in test [1] worked out at 8.58.
Take `CN1CCN(c2nc3cc(C(F)(F)F)ccc3n3cccc23)CC1`: the “-Log IC50” value in test [1] was determined as 5.88.
For the compound `c1ccc(CN2CCN(c3ncccc3-n3cccc3)CC2)cc1`, the figures for the pIC50 in test [2], in test [4] and in test [5] were 4.96, 5.13 and 4.58, respectively. Besides, the “-Log IC50” value in test [1] was 7.34.
For `Fc1ccc(CN2CCN(c3nc4ccccc4n4cccc34)CC2)cc1` the same measures were less than 4.00, 4.33, 4.42 and 8.62.
For the compound `Fc1ccc(CN2CCN(c3nc4sccc4n4cccc34)CC2)cc1`, in test [5], the pIC50 was less than 4.00. For the same compound, the “-Log IC50” value in test [1] is 8.93.
For `COc1ccc2nc(N3CCN(Cc4ccccc4)CC3)c3cccn3c2n1`, the figures for the pIC50 in test [2], in test [4] and in test [5] were less than 4.00, 4.15 and less than 4.00, respectively. The “-Log IC50” value in test [1] was found to be 7.85.
With `c1ccc(N2CCN(c3nc4cccnc4n4cccc34)CC2)cc1`, the pIC50 in test [2], in test [4] and in test [5] was less than 4.00 in each case. In addition, the “-Log IC50” value in test [1] is 4.56.
For `c1cnc2c(c1)nc(N1CCN(Cc3ccc4c(c3)OCO4)CC1)c1cccn12`, the pIC50 was less than 4.00 in test [2], 4.34 in test [4] and 4.31 in test [5]. The “-Log IC50” value in test [1] is reported as 9.1.
For `CCOC(=O)N1CCN(c2nc3cccnc3n3cccc23)CC1`, the pIC50 in test [2], in test [4] and in test [5] was less than 4.00 each time. Also, the “-Log IC50” value in test [1] turned out to be 4.55.
`c1cnc2ccc3nc(N4CCN(Cc5ccc6c(c5)OCO6)CC4)c4cccn4c3c2c1`: the pIC50 in test [2] is 4.40; in test [4], 4.70; in test [5], 4.23. For the same compound, in test [1], the “-Log IC50” value is 7.55.
For `Clc1ccc(CN2CCN(c3nc4cccnc4n4cccc34)CC2)c(Cl)c1` the same measures were less than 4.00, less than 4.00, 4.11 and 5.89.

(Values after ChEMBL document CHEMBL1130056, “Novel and selective partial agonists of 5-HT3 receptors. 2. Synthesis and biological evaluation of piperazinopyridopyrrolopyrazines, piperazinopyrroloquinoxalines, and piperazinopyridopyrroloquinoxalines” (J Med Chem, 1997).)
